MC4R antag cAMP: MC4R antagonists of cAMP signaling, primary screen, cell-based, TR-FRET, antagonist arm of biased-ligand search | Melanocortin receptor 4 (Homo sapiens), P32245 | MC4R-expressing cells, MTII-stimulated cAMP, LANCE TR-FRET | inhibition, % at 6.5 µM | actives 0.48% (n = 360,000) | AID 540295, 2011;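 active = inhibition above its plate's cutoff, the mean of tested wells on that plate plus 3 SD, cut at about 29% in these data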;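 also: 0% = Melanotan II alone and 100% = Melanotan II plus saturating MCL0020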
Target sequence (P32245 whole entry, looked up): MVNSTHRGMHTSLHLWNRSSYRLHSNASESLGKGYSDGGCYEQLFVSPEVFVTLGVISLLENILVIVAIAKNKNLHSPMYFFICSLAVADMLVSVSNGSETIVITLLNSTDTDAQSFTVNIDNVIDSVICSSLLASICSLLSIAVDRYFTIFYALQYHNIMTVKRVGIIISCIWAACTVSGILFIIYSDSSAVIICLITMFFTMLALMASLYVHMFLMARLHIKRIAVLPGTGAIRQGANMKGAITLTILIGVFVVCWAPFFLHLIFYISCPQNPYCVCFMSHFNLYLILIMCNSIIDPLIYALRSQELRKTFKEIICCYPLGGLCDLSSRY
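Test system: U2OS cells stably expressing human melanocortin 4 receptor (MC4R); also added: Melanotan II challenge; compound: 6.5 µM single dose; timing: 30-min compound preincubation, 1-h Melanotan II challenge, 1-h detection, room temperature; signal: Eu-cAMP/anti-cAMP TR-FRET, emission 671 nm; repeats: one well per compound, no replicates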
TbMetRS inhib: T. brucei MetRS inhibitors, primary screen, biochemical, luminescence. methionyl-tRNA synthetase (Trypanosoma brucei brucei). purified T. brucei MetRS, ATP depletion, Kinase-Glo luminescence. inhibition, % at 11.9 µM. actives 0.4% (n = 360,000). AID 624268, 2012;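 active = inhibition above a per-plate cutoff of the control wells' mean inhibition plus 3 SD, cut at about 5.5% in these data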;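 also: 0% = DMSO wells median and 100% = median of wells with control inhibitor compound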
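Material: parasite MetRS enzyme / Replication: singlicate, one well per compound / Signal: luminescence of leftover ATP / Schedule: 2 h aminoacylation at 25 °C after 15 min preincubation / Medium: HEPES-MgCl2-KCl buffer plus DTT, spermine, BSA, pyrophosphatase / Doses: 11.9 µM single point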
A1 inh: caspase 3/7 activation in MEF A1-2A-BIM cells, primary screen, A1 inhibitor project, cell-based, luminescence, HTS. Caspase-Glo 3/7 luminescence, 3 h; percent of clofoctol response, vehicle zero. caspase activation, % (concentration not given with the values). actives 0.066% (n = 330,000);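 active = over half of replicate activation scores above 10%, or exactly half above 10 with the replicate mean above 10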
NALP1 inh: NALP1 inflammasome inhibitors in reconstituted yeast, colorimetric, S. cerevisiae, triplicate retest. S. cerevisiae NALP1/ASC/caspase-1 growth, X-gal OD620, 72 h. inhibition, % at 10 µM. actives 0.61% (n = 280,000). AID 2071, 2009; in the data active = inhibition mostly above about 24%, no sharp cut-off; inactive = mostly below about 32%
MC4R ag barr: MC4R agonists recruiting beta-arrestin, primary screen, cell-based, luminescence, agonist arm of biased-ligand search. Melanocortin receptor 4 (Homo sapiens), P32245. activation, % at 8.9 µM. U2OS MC4R beta-arrestin complementation; percent of melanotan II response, DMSO zero. actives 0.98% (n = 360,000);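 active = activation above a per-plate cutoff, the mean activation of sample wells on that plate plus 3 SD, cut at about 8% in these data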
NLRP3 yeast inh: NALP3 inflammasome inhibitors in reconstituted yeast, primary screen, luminescence, uHTS; inhibition, % at 10 µM; Yeast reconstituted NLRP3/ASC/caspase-1, beta-gal luminescence, 24 h; actives 0.39% (n = 330,000);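 active = inhibition of 50% or more; inactive = inhibition below 50%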;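 also: plate controls were induced DMSO wells for no effect and uninduced yeast grown without galactose for full effect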
NALP3 confirm: NALP3 inhibitors retested in yeast, confirmation, luminescence, single concentration; inhibition, % at 10 µM; shares compounds with NLRP3 yeast inh; yeast expressing human NALP3; AID 435006, 2010; actives 81% (n = 1,300); in the data active = inhibition above about 48%
Casp1-ASC yeast: CASP1-PYCARD signaling inhibition in yeast, confirmatory test, counterassay for NLRP3 inhibitor program, one-dose | inhibition, % at 10 µM | AID 488784, 2010 | actives 66% (n = 1,000) | shares compounds with NLRP3 yeast inh | yeast expressing Caspase-1-ASC, luminescence counter screen
NALP3 retest: NALP3 inhibitors in yeast, repeat test, confirmation, luminescence, single concentration, retest. AID 488794, 2010. inhibition, % at 10 µM. yeast expressing human NALP3, luminescence read-out. actives 53% (n = 1,000). shares compounds with NLRP3 yeast inh
* marks the source's active call; other numbers are inactive results; nt = no result given. Hits are enriched below; roughly 2.5% of the tested compounds scored in any of these assays. Rule as the data show it, unless noted: active = inhibition above about 50%; inactive = the rest.

SMILES | MC4R antag cAMP | TbMetRS inhib | A1 inh | NALP1 inh | MC4R ag barr | NLRP3 yeast inh | NALP3 confirm | Casp1-ASC yeast | NALP3 retest
C[C@H](CCC(=O)O)[C@H]1CC[C@H]2[C@@H]3CC[C@@H]4C[C@H](O)CC[C@]4(C)[C@H]3CC[C@]12C | 7 | 0 | 0 | nt | 1 | 72* | 78* | 78* | 61*
CC(C)N=c1cc2n(-c3ccc(Cl)cc3)c3ccccc3nc-2cc1Nc1ccc(Cl)cc1 | 5 | -1 | 0 | nt | -2 | 56* | 68* | nt | nt
NCCOc1ccccc1-c1ccccc1 | 3 | -1 | 1 | 4 | 2 | 54* | 66* | 56* | 50*
CSc1nnc(NC(=O)C2CCCCC2)s1 | 12 | 0 | -1 | nt | 1 | 55* | 75* | 58* | 38
CC(C)c1nnc(NC(=O)C2CCCCC2)s1 | 6 | -1 | 0 | -2 | 2 | 40 | nt | nt | nt
Nc1ccccc1SC/C=C/CSc1ccccc1N | 4 | -1 | 0 | 9 | 1 | 52* | 57* | 45 | 40
CSCc1cc(N(C)c2ccccc2)nc(-c2ccccn2)n1 | 17 | 0 | 0 | -3 | 5 | 67* | 71* | 74* | 81*
Cc1ccc(N2CCN(S(=O)(=O)c3cccs3)CC2C)cc1 (centres undefined) | 3 | 0 | 1 | 35 | 0 | 56* | 57* | 57* | 50
CN(Cc1cccc(F)c1)C(=O)C1CC(=O)N(Cc2ccco2)C1 (centres undefined) | 3 | 0 | nt | nt | -3 | nt | nt | nt | nt
O=C(Sc1cccc2cccnc12)c1ccccc1Br | -6 | 0 | 0 | 29 | -3 | 66* | 64* | nt | nt
COc1ccccc1C(=O)N1CCN(C(=O)[C@H]2O[C@@H](n3cnc4c(N)ncnc43)[C@H](O)[C@@H]2O)CC1 | nt | 0 | nt | nt | nt | nt | nt | nt | nt
COc1ccccc1CCC(=O)Nc1ccc2c(c1)c(=O)n(C)n2Cc1cccc(C(F)(F)F)c1 | 1 | 0 | nt | nt | -1 | nt | nt | nt | nt
O=C(Nc1ccc(F)cc1)C(CCc1ccccc1)N1CCN(C(=O)c2ccco2)CC1 (centres undefined) | nt | 0 | nt | nt | nt | nt | nt | nt | nt
COc1ccc(NC(=O)CN2CCN(CC(=O)Nc3ccc(F)cc3F)CC2)cc1 | -1 | -2 | nt | 1 | 0 | -1 | nt | nt | nt
O[C@@H]1CN(CC2CCCCC2)[C@@H](c2ccc(Cl)cc2)C[C@H]1n1cc(-c2ccc(F)cc2)nn1 | 14 | -1 | nt | nt | 5 | nt | nt | nt | nt
CCC(C)c1ccccc1NC(=O)c1cc2cccc([N+](=O)[O-])c2[nH]1 (centres undefined) | -11 | 0 | 0 | nt | 2 | 52* | 22 | nt | nt
COc1ccc2sc(-c3ccccc3OC)c(C#Cc3cncn3C)c2c1 | 12 | 0 | nt | nt | 8.6* | 13 | nt | nt | nt
CC(=O)O[C@H]1CC[C@@]2(C)C(CCC3C2CC[C@]2(C)OC(=O)CCC32)C1 (some centres undefined) | -4 | 0 | 1 | 21 | -1 | 60* | 58* | 59* | 35
Cc1cccc(C)c1NC(=O)CN1C(=O)S/C(=C\c2cccn2-c2cccc(C(=O)O)c2)C1=O | 2 | -1 | 1 | -4 | -2 | 5 | nt | nt | nt
CCCCCCCCn1c2c(c(=N)c3ccccc31)CCC2 | -4 | 4 | nt | 6 | 7 | 58* | 73* | 22 | 62*
Cc1ccc2c(c1)CCCN2C(=O)c1cc(C)c(C)s1 | -5 | 0 | nt | nt | 0 | 52* | 59* | 44 | 35
CC(=C/c1ccccc1)/C=N/NC(=O)c1cccs1 | -6 | 0 | -7 | -8 | 1 | 56* | 24 | nt | nt
N#C/C(=N/Nc1ccc(OC(F)(F)F)cc1)C(N)=S | 6 | 2 | -2 | 7 | -2 | 86* | 97* | nt | nt
CC(=O)C1=CCC(c2ccc(Br)cc2)N(S(=O)(=O)c2ccc(C)cc2)C1 (centres undefined) | nt | -1 | nt | nt | nt | nt | nt | nt | nt
COc1ccccc1-c1oc2ccccc2c1C#CC(C)(C)O | 2 | 0 | -1 | nt | 2 | 72* | 59* | 71* | 60*
SMILES | MC4R antag cAMP | TbMetRS inhib | A1 inh | NALP1 inh | MC4R ag barr | NLRP3 yeast inh | NALP3 confirm | Casp1-ASC yeast | NALP3 retest
CC(=Nc1cccc(O)c1)c1sc2ccccc2c1O | -2 | 0 | -5 | 7 | -3 | 52* | 50* | 19 | 23
CCOc1ccc(NC(=O)COc2ccc(OC)cc2)cc1 | 9 | 0 | 1 | 1 | -1 | 32 | nt | nt | nt
CCC(OC(=O)C1=Cc2ccccc2OC1)C(=O)NCc1ccco1 (centres undefined) | 5 | -1 | 0 | 33* | 1 | 33 | nt | nt | nt
CSC(=NS(=O)(=O)c1ccc(N)cc1)NS(=O)(=O)c1cccs1 | 6 | 0 | nt | nt | -1 | nt | nt | nt | nt
CCCCCC(=O)N1C[C@@H](n2cc(C3CC3)nn2)[C@H](O)C[C@@H]1c1ccccc1 | 10 | -1 | nt | nt | 0 | nt | nt | nt | nt
CC(C)(C)n1nnnc1C(c1ccccc1)N1CCN(C(=O)C2CCCO2)CC1 (centres undefined) | nt | 0 | nt | nt | nt | nt | nt | nt | nt
Cc1cccc(C(=O)O/N=C(\N)Cc2cccc3ccccc23)c1 | 2 | 0 | 1 | 32 | -2 | 53* | 65* | 48 | 64*
COc1ccc(-c2sc3cc(OC)ccc3c2-c2ccc(OCCN3CCCCC3)cc2)cc1 | nt | 0 | nt | nt | nt | nt | nt | nt | nt
COC(=O)c1ccccc1Oc1ccc(NC(=O)c2ccco2)cc1 | 4 | -1 | -1 | 12 | 0 | 51* | 68* | 49 | 35
CC(CN1CCOCC1)OC(=O)CCc1ccccc1 (centres undefined) | -3 | 0 | 1 | 4 | 0 | 15 | nt | nt | nt
COc1cccc(C(=O)Nc2ccccc2)c1 | -1 | -1 | -13 | 4 | 0 | 51* | 80* | 48 | 39
Nc1ccc(-c2cnc(N)c(C(=O)c3cccnc3)n2)cn1 | -10 | 0 | nt | nt | 3 | nt | nt | nt | nt
Cc1cccc(OCC(=O)N/N=C/c2cn[nH]c2-c2ccc(Cl)c(Cl)c2)c1 | 15 | 0 | -2 | 22 | 4 | 15 | nt | nt | nt
N#Cc1ccc(-c2nc3cc(Cl)ccc3c(=O)n2O)cc1 | -2 | -1 | -1 | 42* | 0 | 63* | 72* | 51* | 64*

From PubChem BioAssay
